# Laboratory results from PubChem BioAssay AID624075 (Broad Institute, 2012).
# Active and inactive are the calls of the source.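 Rule for the calls: active = fitted curve reaches -35% activity change at a concentration no higher than twice the top valid tested dose; inactive = the rest, including activity in the opposite direction.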
# Test system: not listed separately
# Experiment: P. aeruginosa PAK growth delay under chelation, dose response, whole organism, PAK strain, OD600, EDDHA, dry powder, set 4 (AID 624075)
# Conditions: P. aeruginosa PAK growth with EDDHA, OD600, 28 h; at 100 µM (top of the series)
# Procedure, shortened: (§1)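 Material: wild-type Pseudomonas aeruginosa PAK bacterial culture / Probe or stimulus: EDDHA, 2 µM / Medium: succinate M9 medium, pH 7.0 / Compound: concentration series from 100 µM down to 15 nM final / Detection: absorbance at 600 nm as growth measure / Schedule: 28 h growth at 30 °C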
row,Structure (SMILES),"activity change, negative = growth inhibition"
1,N#CC(c1ccc(Cl)cc1)c1ccc(Cl)cn1 (stereo not drawn),-13.9% (inactive)
2,COCCC(C#N)c1ccc(F)cc1 (stereo not drawn),-1.57% (inactive)
3,N#CC(c1ccc(Cl)cc1)c1ncccc1Cl (stereo not drawn),-18.1% (inactive)
4,CCCCC(c1ccc(Cl)cc1)c1nn[nH]n1 (stereo not drawn),-6.42% (inactive)
5,CCCCC(C#N)c1ccc(F)cn1 (stereo not drawn),-7.64% (inactive)
6,COCCNC(C#N)c1ccc(Cl)cc1 (stereo not drawn),-2.09% (inactive)

# Test system: P. aeruginosa PAK growth with EDDHA, OD600, 28 h
# Experiment: as above
# Conditions: not given
# Procedure, shortened: as §1
row,Structure (SMILES),AC35
1,N#CC(c1ccc(F)cc1)c1cccc(C(F)(F)F)n1 (stereo not drawn),88.7 µM
2,N#CC(c1ccc(Cl)cc1)c1cccc(C(F)(F)F)n1 (stereo not drawn),71.1 µM
